Calls of active or inactive are those of the source. No cut-off for these calls is given here.
Key:
A-431 = assay: cells; assay type: functional, cell-based; details: Homo sapiens, A-431, 72 h
cells [1] = assay type: ADME, cell-based; details: Homo sapiens, 16HBE14o-, 72 h
A549 = assay: cells; assay type: functional, cell-based; details: Homo sapiens, A549, 72 h
cells [2] = assay type: functional, cell-based; details: Homo sapiens, HCC827, 72 h
NCI-H1975 [3] = assay: Antiproliferative activity against human NCI-H1975 cells harboring EGFR L858R/T790M mutant after 72 hrs by MTT assay; assay type: functional, cell-based; details: NCI-H1975, 72 h
[4] = molecular target: Epidermal growth factor receptor (Homo sapiens, UniProt P00533, L858R); assay type: protein assay
Sequence of Epidermal growth factor receptor (Homo sapiens, UniProt P00533, L858R) (P00533 25-1210 L858R limits assumed): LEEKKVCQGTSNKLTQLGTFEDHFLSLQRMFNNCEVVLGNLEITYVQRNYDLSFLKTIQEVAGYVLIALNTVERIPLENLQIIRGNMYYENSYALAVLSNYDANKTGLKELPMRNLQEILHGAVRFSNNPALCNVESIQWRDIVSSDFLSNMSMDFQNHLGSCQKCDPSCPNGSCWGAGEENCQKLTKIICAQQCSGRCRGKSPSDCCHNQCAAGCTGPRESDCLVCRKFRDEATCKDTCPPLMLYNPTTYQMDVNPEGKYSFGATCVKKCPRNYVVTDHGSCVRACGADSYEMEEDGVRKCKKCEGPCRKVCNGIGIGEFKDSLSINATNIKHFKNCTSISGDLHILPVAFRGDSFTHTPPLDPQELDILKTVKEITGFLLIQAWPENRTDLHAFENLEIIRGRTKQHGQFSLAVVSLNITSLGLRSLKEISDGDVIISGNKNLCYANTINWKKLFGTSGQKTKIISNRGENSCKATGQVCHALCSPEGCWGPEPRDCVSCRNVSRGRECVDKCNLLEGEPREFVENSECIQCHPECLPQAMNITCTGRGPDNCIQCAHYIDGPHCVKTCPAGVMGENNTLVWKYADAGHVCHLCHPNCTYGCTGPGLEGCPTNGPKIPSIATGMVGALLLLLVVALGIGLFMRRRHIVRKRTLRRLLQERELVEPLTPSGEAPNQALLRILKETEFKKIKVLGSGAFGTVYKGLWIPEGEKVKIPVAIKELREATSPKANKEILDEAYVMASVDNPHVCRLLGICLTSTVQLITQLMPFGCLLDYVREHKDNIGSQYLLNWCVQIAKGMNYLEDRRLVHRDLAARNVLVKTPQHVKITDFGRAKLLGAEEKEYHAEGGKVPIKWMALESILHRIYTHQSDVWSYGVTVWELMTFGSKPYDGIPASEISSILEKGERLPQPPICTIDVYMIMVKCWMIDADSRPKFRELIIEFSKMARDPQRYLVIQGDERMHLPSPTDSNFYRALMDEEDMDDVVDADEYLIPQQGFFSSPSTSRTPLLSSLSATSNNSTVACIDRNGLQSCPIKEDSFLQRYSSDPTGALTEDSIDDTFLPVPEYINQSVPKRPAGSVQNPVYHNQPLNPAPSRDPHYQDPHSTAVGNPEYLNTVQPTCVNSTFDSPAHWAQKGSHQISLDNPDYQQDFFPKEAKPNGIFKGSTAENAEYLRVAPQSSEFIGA

cells [5] = assay type: functional, cell-based; details: Homo sapiens, BEAS-2B, 72 h
[6] = molecular target: Epidermal growth factor receptor (Homo sapiens, UniProt P00533)
Sequence of Epidermal growth factor receptor (Homo sapiens, UniProt P00533) (P00533 whole entry): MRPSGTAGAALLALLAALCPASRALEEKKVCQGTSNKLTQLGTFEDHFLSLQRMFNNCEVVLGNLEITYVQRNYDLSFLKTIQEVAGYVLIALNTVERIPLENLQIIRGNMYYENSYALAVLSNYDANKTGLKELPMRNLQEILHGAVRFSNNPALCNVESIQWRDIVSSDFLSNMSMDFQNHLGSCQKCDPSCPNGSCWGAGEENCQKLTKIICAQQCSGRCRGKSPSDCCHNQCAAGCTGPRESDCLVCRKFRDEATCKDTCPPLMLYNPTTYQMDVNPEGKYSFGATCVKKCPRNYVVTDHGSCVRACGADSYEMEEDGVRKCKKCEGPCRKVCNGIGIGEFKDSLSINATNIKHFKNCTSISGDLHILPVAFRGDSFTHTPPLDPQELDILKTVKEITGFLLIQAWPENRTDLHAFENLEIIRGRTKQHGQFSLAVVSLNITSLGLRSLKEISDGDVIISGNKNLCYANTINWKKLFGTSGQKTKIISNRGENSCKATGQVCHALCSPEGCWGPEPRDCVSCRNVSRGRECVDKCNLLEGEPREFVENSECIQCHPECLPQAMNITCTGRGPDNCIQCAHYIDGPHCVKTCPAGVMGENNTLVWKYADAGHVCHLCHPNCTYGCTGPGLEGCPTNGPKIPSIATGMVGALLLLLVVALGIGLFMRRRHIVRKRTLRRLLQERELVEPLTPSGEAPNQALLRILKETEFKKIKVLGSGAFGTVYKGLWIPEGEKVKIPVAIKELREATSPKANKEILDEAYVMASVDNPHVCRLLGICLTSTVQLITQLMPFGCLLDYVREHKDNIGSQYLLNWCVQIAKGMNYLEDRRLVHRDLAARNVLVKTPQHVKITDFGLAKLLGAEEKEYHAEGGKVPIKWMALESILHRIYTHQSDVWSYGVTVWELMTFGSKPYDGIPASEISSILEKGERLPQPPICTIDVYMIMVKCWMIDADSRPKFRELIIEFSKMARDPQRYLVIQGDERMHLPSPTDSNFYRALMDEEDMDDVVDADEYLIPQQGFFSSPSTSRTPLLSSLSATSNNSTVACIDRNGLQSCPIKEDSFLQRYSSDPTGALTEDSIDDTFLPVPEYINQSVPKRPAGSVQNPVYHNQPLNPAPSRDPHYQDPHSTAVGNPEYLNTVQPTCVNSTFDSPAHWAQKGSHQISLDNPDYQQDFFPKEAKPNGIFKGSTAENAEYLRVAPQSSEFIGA

[7] = molecular target: Epidermal growth factor receptor (Homo sapiens, UniProt P00533, L858R/T790M); assay type: protein assay
Sequence of Epidermal growth factor receptor (Homo sapiens, UniProt P00533, L858R/T790M) (P00533 25-1210 T790M/L858R limits assumed): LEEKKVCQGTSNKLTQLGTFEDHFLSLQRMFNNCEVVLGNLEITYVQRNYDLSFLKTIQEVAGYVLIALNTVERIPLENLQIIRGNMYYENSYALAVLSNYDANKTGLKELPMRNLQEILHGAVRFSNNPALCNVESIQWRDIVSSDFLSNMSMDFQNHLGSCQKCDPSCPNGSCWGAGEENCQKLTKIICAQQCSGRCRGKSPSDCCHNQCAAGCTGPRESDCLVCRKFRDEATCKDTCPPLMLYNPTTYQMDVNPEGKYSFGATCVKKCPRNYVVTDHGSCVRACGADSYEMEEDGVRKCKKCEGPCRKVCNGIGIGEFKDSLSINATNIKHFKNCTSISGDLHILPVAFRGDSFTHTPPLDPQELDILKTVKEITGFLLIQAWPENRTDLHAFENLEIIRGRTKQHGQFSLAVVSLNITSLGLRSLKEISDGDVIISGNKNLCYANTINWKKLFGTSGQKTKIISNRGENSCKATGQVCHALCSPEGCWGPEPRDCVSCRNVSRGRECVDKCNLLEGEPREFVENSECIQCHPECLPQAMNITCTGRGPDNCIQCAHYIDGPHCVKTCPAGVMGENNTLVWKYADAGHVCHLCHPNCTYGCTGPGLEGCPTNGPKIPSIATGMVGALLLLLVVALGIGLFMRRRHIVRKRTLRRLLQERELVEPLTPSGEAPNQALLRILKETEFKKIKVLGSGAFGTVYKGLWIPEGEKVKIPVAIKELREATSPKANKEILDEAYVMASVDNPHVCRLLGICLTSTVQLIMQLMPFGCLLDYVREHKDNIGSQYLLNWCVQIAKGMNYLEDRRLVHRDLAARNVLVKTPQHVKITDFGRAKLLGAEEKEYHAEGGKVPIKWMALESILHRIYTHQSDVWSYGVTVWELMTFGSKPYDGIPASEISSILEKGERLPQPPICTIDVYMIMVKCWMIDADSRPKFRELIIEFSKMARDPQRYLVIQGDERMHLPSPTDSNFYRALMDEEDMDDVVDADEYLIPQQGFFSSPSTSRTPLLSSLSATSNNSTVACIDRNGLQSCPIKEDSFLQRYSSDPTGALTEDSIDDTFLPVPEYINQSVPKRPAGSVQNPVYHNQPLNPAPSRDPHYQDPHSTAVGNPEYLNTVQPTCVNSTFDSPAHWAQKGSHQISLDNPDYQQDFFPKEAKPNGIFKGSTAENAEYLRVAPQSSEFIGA

[8] = GSH reactivity assessed as compound remaining at 50 uM after 1 hr at pH 7.4 by LC-UV analysis; assay type: physicochemical; details: read-out: Activity
Outline: (§1)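 Freshly prepared thiol (DTT, reduced GSH or L-cysteine; 2 mM) added to PBS pH 7.4 containing test compound, incubated 1 h at 37 °C. Remaining parent measured by HPLC-UV (C18, 281 nm); mean ± SD, n = 3.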

[9] = (§2) Stability of the compound in rat plasma assessed as compound remaining at 50 uM at pH 7.4 after 24 hrs by LC-UV analysis; assay type: ADME, cell-free; details: pH 7.4, read-out: Stability
Outline: (§3)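 Rat plasma diluted to 50% (v/v) with 0.1 M PBS pH 7.4 and spiked with compound from a DMSO stock, then incubated 24 h at 37 °C. Two volumes acetonitrile added, centrifuged (4 °C, 14,000 g, 15 min), supernatant run on RP-HPLC with UV at 281 nm; percent remaining, n = 3.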

[10] = Chemical stability of the compound in buffer solution assessed as compound remaining at 50 uM at pH 9 after 24 hrs by LC-UV analysis; assay type: physicochemical
Outline: (§4)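 1 mM DMSO stocks diluted to 50 µM final (5% v/v DMSO) in prewarmed 0.01 M PBS pH 7.4 or 0.01 M borate buffer pH 9.0. Incubated at 37 °C for 24 h, mixed with equal volume acetonitrile, analysed by C18 RP-HPLC with UV detection at 281 nm; percent remaining, mean ± SD, n = 3.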

[11] = DTT reactivity assessed as compound remaining at 50 uM after 1 hr at pH 7.4 by LC-UV analysis; assay type: physicochemical; details: read-out: Activity
Outline: as §1

[12] = L-cysteine reactivity assessed as compound remaining at 50 uM after 1 hr at pH 7.4 by LC-UV analysis; assay type: physicochemical; details: read-out: Activity
Outline: as §1

[13] = Chemical stability of the compound in buffer solution assessed as compound remaining at 50 uM at pH 7.4 after 24 hrs by LC-UV analysis; assay type: physicochemical; details: read-out: Stability
Outline: as §4

[14] = tested on: Epidermal growth factor receptor (Homo sapiens), P00533 [L858R,T790M]; assay: Inhibition of EGFR phosphorylation in human H1975 cells harboring EGFR L858R/T790M mutant by Western blotting analysis; assay type: cell-based
Sequence of Epidermal growth factor receptor (Homo sapiens), P00533 [L858R,T790M] (P00533 whole entry T790M/L858R, looked up): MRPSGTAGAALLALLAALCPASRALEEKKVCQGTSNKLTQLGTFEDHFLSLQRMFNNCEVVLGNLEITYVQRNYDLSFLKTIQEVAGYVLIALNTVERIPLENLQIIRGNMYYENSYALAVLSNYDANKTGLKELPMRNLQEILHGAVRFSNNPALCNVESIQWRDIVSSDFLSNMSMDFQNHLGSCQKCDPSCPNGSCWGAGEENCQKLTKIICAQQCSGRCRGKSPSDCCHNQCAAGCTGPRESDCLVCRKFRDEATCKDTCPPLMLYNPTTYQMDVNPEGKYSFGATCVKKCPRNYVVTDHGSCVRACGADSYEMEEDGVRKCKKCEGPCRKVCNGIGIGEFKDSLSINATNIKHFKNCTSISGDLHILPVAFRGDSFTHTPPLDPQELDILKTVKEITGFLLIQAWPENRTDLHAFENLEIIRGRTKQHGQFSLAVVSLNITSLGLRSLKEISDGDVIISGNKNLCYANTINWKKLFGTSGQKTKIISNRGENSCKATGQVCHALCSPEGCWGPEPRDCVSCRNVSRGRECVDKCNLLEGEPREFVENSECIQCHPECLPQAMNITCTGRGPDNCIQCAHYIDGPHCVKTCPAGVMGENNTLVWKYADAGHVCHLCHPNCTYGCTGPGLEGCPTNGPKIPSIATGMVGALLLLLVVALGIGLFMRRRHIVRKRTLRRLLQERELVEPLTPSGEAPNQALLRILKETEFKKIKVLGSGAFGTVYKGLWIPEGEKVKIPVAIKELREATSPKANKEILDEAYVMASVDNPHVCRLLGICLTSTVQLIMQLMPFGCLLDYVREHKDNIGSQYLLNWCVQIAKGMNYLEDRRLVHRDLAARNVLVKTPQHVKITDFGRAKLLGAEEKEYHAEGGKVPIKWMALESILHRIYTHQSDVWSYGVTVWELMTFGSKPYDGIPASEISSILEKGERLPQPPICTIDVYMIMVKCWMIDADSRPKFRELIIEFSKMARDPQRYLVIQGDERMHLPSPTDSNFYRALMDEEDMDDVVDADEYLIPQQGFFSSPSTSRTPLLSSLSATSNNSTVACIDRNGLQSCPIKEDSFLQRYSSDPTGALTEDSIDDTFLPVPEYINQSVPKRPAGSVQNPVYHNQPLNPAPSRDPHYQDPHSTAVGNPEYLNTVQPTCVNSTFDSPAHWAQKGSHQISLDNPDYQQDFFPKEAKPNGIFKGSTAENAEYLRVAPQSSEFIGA
Outline: (§5)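 Lysates (50 µg/lane) separated on 7.5% SDS-PAGE and blotted to nitrocellulose. Probed for total and phospho-EGFR (Tyr1068), Akt (Ser473) and ERK (Thr202/Tyr204) plus β-actin; HRP secondaries with ECL detection.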

[15] = molecular target: RAC-alpha serine/threonine-protein kinase (Homo sapiens) (UniProt P31749); assay: Inhibition of Akt phosphorylation in human H1975 cells harboring EGFR L858R/T790M mutant at 1 uM by Western blotting analysis; assay type: cell-based
Outline: as §5

NCI-H1975 [16] = assay: Antiproliferative activity against human NCI-H1975 cells harboring EGFR L858R/T790M mutant at 5 uM after 72 hrs by MTT assay in presence of 1 to 20 uM haemoglobin NO scavenger; assay type: functional, cell-based; details: in the assay text read “24 hrs” for “72 hrs”
Outline: (§6)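 Cells pretreated 1 h with hemoglobin (0, 1, 5, 10 or 20 µM) as NO scavenger, then exposed to 5 µM test compound for 24 h; growth read by MTT assay.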

HCC827 = assay: Antiproliferative activity against gefitinib-sensitive human HCC827 cells bearing EGFR del E746_A750 mutant at 5 uM after 72 hrs by MTT assay in presence of 1 to 20 uM haemoglobin NO scavenger; assay type: functional, cell-based; details: in the assay text read “24 hrs” for “72 hrs”
Outline: as §6

[17] = tested on: Epidermal growth factor receptor (Homo sapiens), P00533 [L858R,T790M]; details: H1975, at 1 µM
H1975 = details: Homo sapiens, at 1 µM
[18] = tested on: Epidermal growth factor receptor (Homo sapiens), P00533 [L858R,T790M]; assay: Inhibition of EGFR phosphorylation in human H1975 cells harboring EGFR L858R/T790M mutant at 0.1 uM by Western blotting analysis; assay type: cell-based
Outline: as §5

NCI-H1975 [19] = assay: Induction of NO production in human NCI-H1975 cells harboring EGFR L858R/T790M mutant at 100 uM incubated for 150 mins; assay type: functional, cell-based
Outline: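 H1975 or 16HBE cells (1 × 10⁶/well) exposed to 100 µM compound for 150 min, then harvested and lysed. Lysates mixed with Griess reagent for 10 min and absorbance read at 540 nm. Nitrite quantified against a […] standard curve, with diluent-treated cells as background.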

Plasma = assay: as §2; assay type: ADME, cell-free; details: pH 7.4, 24 h, 50 µM, BLD = below limit of detection
Outline: as §3

SMILES | IC50 (A-431) [nM] | IC50 (cells [1]) [nM] | IC50 (A549) [nM] | IC50 (cells [2]) [nM] | IC50 (NCI-H1975 [3]) [nM] | IC50 [4] [nM] | IC50 (cells [5]) [nM] | IC50 [6] [nM] | IC50 [7] [nM] | other results
COc1cc(N2CCN(C)CC2)ccc1Nc1ncc(Cl)c(Oc2cccc(NC(=O)CCN3CCN(C)CC3)c2)n1 | 548 | 1750 | 1030 | 1500 | 1040 | 10000 | 412 | 7440 | 4710 | 
COc1cc(N2CCN(C)CC2)ccc1Nc1ncc(Cl)c(Oc2cccc(NC(=O)CCN(C)C)c2)n1 | 545 | 1140 | 923 | 266 | 156 | 804 | 615 | 638 | 184 | 
COc1cc(N2CCN(C)CC2)ccc1Nc1ncc(Cl)c(Oc2cccc(NC(=O)CCN3CCCC3)c2)n1 | 804 | 1130 | 1210 | 210 | 268 | 427 | 1890 | 525 | 88 | 
CCOC(=O)N1CCN(CCC(=O)Nc2cccc(Oc3nc(Nc4ccc(N5CCN(C)CC5)cc4OC)ncc3Cl)c2)CC1 | 4530 | 3700 | 5280 | 883 | 1600 | 2380 | 5780 | 698 | 537 | 
COc1cc(N2CCN(C)CC2)ccc1Nc1ncc(Cl)c(Oc2cccc(NC(=O)CCN3CCOCC3)c2)n1 | 3910 | 3600 | 2620 | 899 | 1020 | > 10000 | 2270 | > 10000 | > 10000 | 
COc1cc(N2CCN(C)CC2)ccc1Nc1ncc(Cl)c(Oc2cccc(NC(=O)CCN3CCN(CCO)CC3)c2)n1 | 632 | 2060 | 2820 | 799 | 931 | 5870 | 1660 | 2390 | 2420 | remaining at 1 h, 50 µM [8]: 100%; remaining at 24 h, 50 µM [9]: 105%; remaining at 24 h, 50 µM ([10]; buffer solution, pH 9, read-out: Stability): 81.4%; remaining at 1 h, 50 µM [11]: 101%; remaining at 1 h, 50 µM [12]: 101%; remaining at 24 h, 50 µM [13]: 99.5%
COc1cc(N2CCN(C)CC2)ccc1Nc1ncc(Cl)c(Oc2cccc(NC(=O)CCN3CCN(CCOc4no[n+]([O-])c4S(=O)(=O)c4ccccc4)CC3)c2)n1 | 4470 | 2880 | 8250 | 130 | 108 | 262 | 3370 | 201 | 263 | inhibition [14]: Dose-dependent effect; inhibition [15]: Active; inhibition (NCI-H1975 [16]): inactive; inhibition (HCC827): inactive; inhibition [17]: Active; inhibition (H1975): Active; inhibition [18]: Active; Activity (NCI-H1975 [19]): Active
CCN(CC)CCC(=O)Nc1cccc(Oc2nc(Nc3ccc(N4CCN(C)CC4)cc3OC)ncc2Cl)c1 | 291 | 620 | 1000 | 249 | 166 | 818 | 433 | 877 | 181 | 
COc1cc2ncnc(Nc3ccc(F)c(Cl)c3)c2cc1OCCCN1CCOCC1 |  |  |  |  |  |  |  |  |  | inhibition [15]: inactive; Activity (NCI-H1975 [19]): Active
COc1cc(N2CCN(C)CC2)ccc1Nc1ncc(Cl)c(Oc2cccc(NC(=O)CCN3CCCCC3)c2)n1 | 410 | 970 | 1120 | 337 | 178 | 4530 | 365 | 10000 | 2180 | 
C=CC(=O)Nc1cccc(Oc2nc(Nc3ccc(N4CCN(C)CC4)cc3OC)ncc2Cl)c1 |  |  |  | 8 | 46 |  |  |  |  | remaining at 1 h, 50 µM [8]: 73.5%; Stability (Plasma): BLD; Stability ([10]; buffer, pH 9, 24 h, 50 µM, BLD = below limit of detection): BLD; remaining at 1 h, 50 µM [11]: 11.3%; remaining at 1 h, 50 µM [12]: 12.2%; remaining at 24 h, 50 µM [13]: 101%
